# Measurements gathered from unrelated publications.
# Each line is one published result; the experiments were not run side by side.
# Target: Serine/threonine-protein kinase MRCK beta (CDC42BPB, Homo sapiens, UniProt Q9Y5S2)
effect on,mode,technique,tested at,quantity,result,Structure (SMILES)
enzyme activity,inhibitor,,1 µM,inhibition,2%,COc1cc2ncnc(Nc3ccc(Oc4ccccc4)c(C)c3C)c2cc1OC
enzyme activity,inhibitor,,10 µM,remaining activity,0%,CCCOc1ccc(OC)c(F)c1C(=O)c1ccc(C(=O)N[C@@H]2CNC[C@H]2NC(=O)c2ccc3[nH]ncc3c2)cc1
enzyme activity,inhibitor,,0.1 µM,activity vs control,100%,Cc1cc(NC(=O)c2cccc3cc(-c4cccc5[nH]nc(N)c45)ccc23)ccc1F
enzyme activity,inhibitor,,0.3 µM,inhibition,12%,CNC(=O)c1cc(Oc2ccc(NC(=O)Nc3ccc(Cl)c(C(F)(F)F)c3)cc2)ccn1
enzyme activity,inhibitor,,0.5 µM,remaining activity,106%,O=c1c2ccccc2[nH]c(=S)n1CCN1CCC(=C(c2ccc(F)cc2)c2ccc(F)cc2)CC1
cell-free assay,,competition with immobilised ligand,1 µM,remaining binding,100%,CNCc1ccccc1-c1csc([C@H](C)Nc2nc(C)nc3cc(OC)c(OC)cc23)c1
enzyme activity,inhibitor,,0.5 µM,remaining activity,96.1%,CCN(CC)CCNC(=O)c1c(C)[nH]c(/C=C2\C(=O)Nc3ccc(Cl)cc32)c1C
enzyme activity,inhibitor,,5 µM,remaining activity,89%,O=C(Nc1cnn(-c2csc(C(=O)NC3COC3)c2)c1)Nc1c(F)cccc1Cl
enzyme activity,inhibitor,,0.3 µM,inhibition,9%,Cc1ccc(Nc2nccc(N(C)c3ccc4c(C)n(C)nc4c3)n2)cc1S(N)(=O)=O
enzyme activity,inhibitor,,23.5 nM,remaining activity,95%,Cc1ccc(C(=O)Nc2ccc(CN3CCN(C)CC3)c(C(F)(F)F)c2)cc1C#Cc1cnc2cccnn12
cell-free assay,,competition with immobilised ligand,1 µM,remaining binding,100%,Cc1nc(N2CC[C@@H](O)C2)ncc1-c1cc(C(F)(F)F)cc2[nH]ncc12
cell-free assay,,,0.5 µM,remaining signal,91.4%,O=C1Nc2ccc(Cl)cc2C1=Cc1cc(Cl)c(O)c(Cl)c1
cell-free assay,,competition with immobilised ligand,1 µM,remaining binding,100%,Cc1c(NC(=O)c2cc(C(N)=O)nc3cc(F)ccc23)c(C(F)(F)F)nn1Cc1ccc(C#N)cc1
enzyme activity,inhibitor,,0.3 µM,inhibition,8%,CCN(CC)CCNC(=O)c1c(C)[nH]c(/C=C2\C(=O)Nc3ccc(F)cc32)c1C
enzyme activity,inhibitor,,20 µM,remaining activity,33%,Nc1ncnc2occ(-c3ccc(NC(=O)Nc4cc(C(F)(F)F)ccc4F)cc3)c12
enzyme activity,inhibitor,,0.1 µM,inhibition,84.3%,CC/C(=N\NC(=O)NCc1cccc(O)c1)c1ccc(O)c(C)c1O
target engagement in cells,inhibitor,chemoproteomics,20 mM,inhibition,-0.5%,c1ccc(CNc2nc(N3CCOc4ccccc43)nc3c2CCCC3)cc1
cell-free assay,,competition with immobilised ligand,1 µM,remaining binding,100%,CCc1ccccc1C(=O)Nc1n[nH]c2c(C)c(F)c(C3C(C#N)=C(C)N(C)C(C)=C3C#N)cc12
enzyme activity,inhibitor,,1 µM,inhibition,< 10%,CCCS(=O)(=O)Nc1ccc(F)c(C(=O)c2c[nH]c3ncc(-c4ccc(Cl)cc4)cc23)c1F
cell-free assay,,competition with immobilised ligand,1 µM,remaining binding,94%,O=C(NS(=O)(=O)c1ccc(NCC2CCOCC2)c([N+](=O)[O-])c1)c1ccc(N2CCN(Cc3ccc(C(F)(F)F)cc3-c3ccc(Cl)cc3)CC2)cc1Oc1cnc2[nH]ccc2c1
target engagement in cells,inhibitor,chemoproteomics,20 mM,inhibition,-1.3%,COc1cccc2c(NCc3ccccc3)nc(-n3c(N)nc4ccccc43)nc12
cell-free assay,,competition with immobilised ligand,1 µM,remaining binding,100%,CN([C@@H]1CCc2c(CC(=O)O)c3cc(S(C)(=O)=O)ccc3n2C1)S(=O)(=O)c1ccc(F)cc1
enzyme activity,inhibitor,,0.5 µM,activity vs control,97.2%,O=C1c2ccccc2-c2n[nH]c3cccc1c23
cell-free assay,,competition with immobilised ligand,1 µM,remaining binding,100%,CN(c1ccnc(CNc2nc(Nc3ccc4c(c3)CC(=O)N4)ncc2C(F)(F)F)n1)S(C)(=O)=O
enzyme activity,inhibitor,radiometric,1 µM,remaining activity,100%,CC(C)(C)c1nc2c(s1)c1nc(N)ncc1c1ccc(NS(=O)(=O)c3c(F)cccc3F)c(F)c12
enzyme activity,inhibitor,radiometric,1 µM,remaining activity,59%,Cc1cnc(NC2CCOCC2)nc1-n1cnc(C(=O)NC(CN)c2cc(F)cc(Cl)c2)c1 (stereo not drawn)
cell-free assay,,competition with immobilised ligand,1 µM,remaining binding,100%,CS(=O)(=O)c1cc(C2(NC(=O)c3cncc4c3cnn4-c3ccc(F)cc3)CC2)ccn1
